In ChEMBL document CHEMBL3396961, “Novel pyrazole-5-carboxamide and pyrazole-pyrimidine derivatives: synthesis and anticancer activity” (Eur J Med Chem, 2015):

Key:
MGC-803 [1] = experiment: Cytotoxicity against human MGC803 cells after 48 hrs by MTT assay; assay type: functional, cell-based; conditions: MGC-803, 48 h
Procedure, shortened: (§1)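 Cells were grown to log phase in RPMI 1640 with 10% FBS and seeded at 3×10^4 cells/mL. After 24 h preincubation (37 °C, 5% CO2) they were exposed 48 h to preset concentrations, 6 wells each; vehicle 0.1% DMSO, 5-fluorouracil as reference. MTT (2.5 mg/mL in PBS) for 4 h, formazan dissolved in DMSO, A570 read. IC50 taken at 50% survival; mean ± SD of three experiments in triplicate.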

[2] = target: Telomerase reverse transcriptase (Homo sapiens, UniProt O14746); experiment: Inhibition of telomerase in human MGC803 cells after 24 hrs by TRAP-PCR-ELISA; assay type: cell-based, MGC-803
Bcap37 = experiment: Cytotoxicity against human Bcap37 cells after 48 hrs by MTT assay; assay type: functional, cell-based; conditions: Bcap37, 48 h; procedure, shortened: as §1
[3] = Cytotoxicity against human SGC7901 cells after 48 hrs by MTT assay; assay type: functional, cell-based; conditions: SGC-7901, 48 h; procedure, shortened: as §1
MGC-803 [4] = experiment: Cell cycle arrest in human MGC803 cells assessed as accumulation at G1 phase at 3 uM after 48 hrs by propidium iodide staining-based flow cytometry (reference value: 62.91%); assay type: functional
MGC-803 [5] = experiment: Cell cycle arrest in human MGC803 cells assessed as accumulation at S phase at 3 uM after 48 hrs by propidium iodide staining-based flow cytometry (reference value: 30.38%); assay type: functional
MGC-803 [6] = experiment: Cell cycle arrest in human MGC803 cells assessed as accumulation at G2 phase at 3 uM after 48 hrs by propidium iodide staining-based flow cytometry (reference value: 6.7%); assay type: functional

Chain of Telomerase reverse transcriptase (O14746 whole entry): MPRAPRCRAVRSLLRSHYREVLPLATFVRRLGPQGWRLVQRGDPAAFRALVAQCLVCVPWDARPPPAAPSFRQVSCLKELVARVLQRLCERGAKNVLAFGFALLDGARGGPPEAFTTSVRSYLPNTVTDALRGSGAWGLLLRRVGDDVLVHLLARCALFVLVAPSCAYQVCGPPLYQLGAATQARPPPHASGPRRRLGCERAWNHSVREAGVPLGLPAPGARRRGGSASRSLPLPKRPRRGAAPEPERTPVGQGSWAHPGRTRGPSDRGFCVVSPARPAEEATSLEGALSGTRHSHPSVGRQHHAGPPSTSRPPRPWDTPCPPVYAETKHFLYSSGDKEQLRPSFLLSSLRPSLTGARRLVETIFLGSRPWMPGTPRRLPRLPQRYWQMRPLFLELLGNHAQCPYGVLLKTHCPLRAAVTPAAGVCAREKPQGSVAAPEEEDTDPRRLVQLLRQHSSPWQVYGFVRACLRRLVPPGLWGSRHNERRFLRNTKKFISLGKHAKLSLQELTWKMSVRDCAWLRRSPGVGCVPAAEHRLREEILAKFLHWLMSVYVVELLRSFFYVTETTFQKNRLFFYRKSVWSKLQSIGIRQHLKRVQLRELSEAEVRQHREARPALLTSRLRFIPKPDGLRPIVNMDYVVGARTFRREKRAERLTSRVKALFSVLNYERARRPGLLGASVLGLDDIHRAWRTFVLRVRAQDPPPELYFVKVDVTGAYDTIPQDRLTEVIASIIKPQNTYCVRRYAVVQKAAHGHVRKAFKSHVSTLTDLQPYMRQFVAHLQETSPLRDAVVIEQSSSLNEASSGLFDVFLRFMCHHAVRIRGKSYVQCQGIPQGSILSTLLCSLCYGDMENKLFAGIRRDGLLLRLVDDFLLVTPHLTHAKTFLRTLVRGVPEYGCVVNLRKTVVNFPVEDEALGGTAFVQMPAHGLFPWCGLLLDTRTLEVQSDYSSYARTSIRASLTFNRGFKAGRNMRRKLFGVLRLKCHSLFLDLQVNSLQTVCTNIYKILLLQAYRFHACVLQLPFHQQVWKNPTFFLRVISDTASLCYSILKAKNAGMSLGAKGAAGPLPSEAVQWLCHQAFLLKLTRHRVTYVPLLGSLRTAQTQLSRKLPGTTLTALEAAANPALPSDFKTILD

| Structure (SMILES) | IC50 (MGC-803 [1]) | IC50 [2] | IC50 (Bcap37) | IC50 [3] | Activity (MGC-803 [4]) | Activity (MGC-803 [5]) | Activity (MGC-803 [6]) |
| --- | --- | --- | --- | --- | --- | --- | --- |
| CCCc1nn(C)c(C(N)=O)c1NC(=O)c1cc(OC)c(OC)cc1OC | 29.5 µM | 12.2 µM | 33.5 µM | 34.8 µM |  |  |  |
| CCCc1nn(C)c(C(N)=O)c1NC(=O)/C=C/c1ccco1 | 3.01 µM | 1.02 µM | 10.5 µM | 8.3 µM | 59.82% | 42.2% | 2.46% |
| CCCc1nn(C)c2c(=O)[nH]c(/C=C/c3ccco3)nc12 | 7.14 µM | 15.2 µM | 28.7 µM | 10.3 µM |  |  |  |
| O=c1[nH]cc(F)c(=O)[nH]1 [FLUOROURACIL] |  |  | 5.18 µM | 6.56 µM |  |  |  |
| CCCc1nn(C)c(C(N)=O)c1NC(=O)c1cc(OC)c(OC)c(OC)c1 | 4.57 µM | 7.87 µM | 40.4 µM | 13.4 µM |  |  |  |
| CCCc1nn(C)c(C(N)=O)c1NC(=O)/C=C/c1cc(OC)c(OC)c(OC)c1 | 4.24 µM | 3.49 µM | 55.7 µM | 12.8 µM |  |  |  |
| CCCc1nn(C)c2c(=O)[nH]c(/C=C/c3cc(OC)c(OC)c(OC)c3)nc12 | 32.8 µM | 19 µM | 37.4 µM | 25.7 µM |  |  |  |
| CCCc1nn(C)c(C(N)=O)c1NC(=O)/C=C/c1ccccc1 | 3.44 µM | 1.98 µM | 46.7 µM | 8.11 µM |  |  |  |
| CCCc1nn(C)c2c(=O)[nH]c(/C=C/c3ccccc3)nc12 | 22.6 µM |  | 45.3 µM | 17.2 µM |  |  |  |
